Compound activity deposited in PubChem BioAssay by NMMLSC.
Hits are enriched below; roughly 0.96% of the tested compounds scored in any of these assays.
AGP1 TOR yeast – modulators of TOR pathway AGP1-GFP in S. cerevisiae; GFP response vs DMSO, % at 10 µM; S. cerevisiae AGP1-GFP multiplex flow cytometry, 3 h; GFP as percent of DMSO wells; AID 2066; 320,000 tested, 0.02% active;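 active = GFP response relative to DMSO above a set limit, near screen average plus 3 SD, cut at about 150% in these data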;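 note: median GFP channel fluorescence of the gated AGP1 strain per well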
LAP4 TOR yeast – modulators of TOR pathway LAP4-GFP in S. cerevisiae. 320,000 tested, 0.34% active. GFP response vs DMSO, % at 10 µM. AID 2023. S. cerevisiae LAP4-GFP multiplex, flow cytometry GFP, 3 h; median GFP as percent of DMSO wells;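 active = GFP response vs DMSO above a set limit, about the screen mean plus 3 SD, cut at about 150% in these data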
MEP2-GFP yeast – yeast TOR pathway MEP2-GFP modulation. AID 2016. GFP response vs DMSO, % at 10 µM. 330,000 tested, 0.51% active. S. cerevisiae MEP2-GFP strain, flow cytometry GFP, 3 h; 100% = DMSO control level;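 active = GFP response versus DMSO above a set limit, roughly screen mean plus 3 SD, cut at about 180% in these data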;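 note: median GFP fluorescence of the barcode-gated MEP2-GFP cells per well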
RPL19A TOR yeast – modulators of TOR pathway RPL19A-GFP in S. cerevisiae | S. cerevisiae RPL19A-GFP strain, flow cytometry, 3 h; stronger effect = lower value | percent response vs DMSO, % at 10 µM | 330,000 tested, 0.3% active | AID 2025;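 active = percent response vs DMSO below 50%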;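 note: median channel GFP fluorescence of the barcoded RPL19A-GFP strain; lower means less RPL19A-GFP as with rapamycin TOR inhibition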
CIT2-GFP yeast – yeast TOR pathway CIT2-GFP modulation. GFP response vs DMSO, % at 10 µM. AID 2029. S. cerevisiae CIT2-GFP strain, flow cytometry, 3 h; 100 means same as DMSO wells. 320,000 tested, 0.065% active;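 active = GFP response relative to DMSO above a set limit, near the screen mean plus 3 SD, cut at about 150% in these data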;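 note: ratio of well median GFP fluorescence to mean of DMSO wells on the plate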
T cell HTS – modulates CD8 T cell binding to vesicles | response (vesicle binding), % at 7 µM | 2C CD8+ T cell-vesicle binding, flow cytometry; stronger effect = lower value | AID 2052 | 330,000 tested, 0.068% active;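 active = response, share of CD8 T cells binding vesicles, and their 90th percentile fluorescence all below set limits, cut at about 80% in these data, passing the limit was not always enough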;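 note: values below 100% mean blocked vesicle binding to the CD8+ T cells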
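material = purified 2C TCR transgenic mouse naive CD8+ T cells | controls = Unloaded micro-vesicles (low), QL9 vesicles with 0.7% DMSO (high) | detection = cytometric PE anti-B7-1 and Alexa647 anti-CD8 signals after 1% paraformaldehyde fixation | incubation = binding step 1.5 h, 37 °C, antibody labelling 20 min, ice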
LAP4-GFP pick2 – reconfirmed LAP4-GFP TOR pathway modulator in yeast. S. cerevisiae LAP4-GFP strain, flow cytometry GFP, 3 h. GFP response vs DMSO, % at 10 µM. shares compounds with LAP4 TOR yeast. 590 tested, 20% active;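 active = GFP signal as percent of the solvent control above about 150%, meaning raised reporter expression, limit read from the data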
MEP2-GFP pick2 – reconfirmed MEP2-GFP TOR pathway modulator in yeast. 590 tested, 10% active. GFP response vs DMSO, % at 10 µM. S. cerevisiae MEP2-GFP strain, flow cytometry GFP, 3 h. shares compounds with LAP4 TOR yeast;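 active = GFP signal above 150% of the solvent control wells, that is a rise of more than half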;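 note: median channel GFP fluorescence of all gated yeast cells per well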
RPL19A-GFP pick2 – second confirmation of modulators of TOR reporter RPL19A-GFP in yeast; shares compounds with LAP4 TOR yeast; S. cerevisiae RPL19A-GFP strain, flow cytometry GFP, 3 h; stronger effect = lower value; 100% means same as DMSO wells; GFP response vs DMSO, % at 10 µM; 590 tested, 3% active; AID 2623;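 active = under 65% GFP response relative to DMSO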;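 note: median GFP channel fluorescence per well over the all cells gate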
CIT2 GFP CP2 – second confirmation of modulators of TOR reporter CIT2-GFP in yeast; shares compounds with LAP4 TOR yeast; S. cerevisiae CIT2-GFP strain, flow cytometry GFP, 3 h; DMSO control wells read 100%; GFP response vs DMSO, % at 10 µM; 590 tested, 8% active; AID 2624;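 active = GFP response vs DMSO above about 150%, limit read from the data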;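 note: median green fluorescence per well over all gated yeast cells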
AGP1 GFP CP2 – reconfirmed modulator of AGP1-GFP TOR reporter in yeast. 590 tested, under 10 active. shares compounds with LAP4 TOR yeast. S. cerevisiae AGP1-GFP strain, flow cytometry GFP, 3 h. AID 2643. percent response vs DMSO, % at 10 µM;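 active = over 150 percent of DMSO response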;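 note: median GFP channel fluorescence over all cells without mother daughter split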
s288c autofluor – yeast s288c autofluorescence artifact, counter-screen. S. cerevisiae s288c, 520 nm autofluorescence, flow cytometry, 3 h; stronger effect = higher value; zero means same as solvent-only cells. shares compounds with LAP4 TOR yeast. fluorescence change (kMESF span) at 33 µM. AID 2757. 610 tested, under 10 active;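 active = fluorescence span over the dose series, or activity score, above about 33, limit read from the data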
Each line names hits and unclear results; the compound was inactive in the other large screens (follow-up assays come after a bar, where shown).

O=C1NC(=S)NC(=O)C1=Cc1ccc2c(c1)CCN2CCCCl	LAP4 TOR yeast 245 | s288c autofluor inactive
Cc1ccc(/C=C2\C(=O)NC(=S)N(c3ccc(F)cc3)C2=O)s1	LAP4 TOR yeast 237 | LAP4-GFP pick2 199 | MEP2-GFP pick2 inactive | RPL19A-GFP pick2 inactive | CIT2 GFP CP2 inactive | AGP1 GFP CP2 inactive | s288c autofluor inactive
CC1CN(c2ccc([N+](=O)[O-])cc2Cl)CCN1 (configuration not stated)	none
Cc1ccc(/C=C2\C(=O)NC(=S)N(c3ccccc3F)C2=O)s1	none | LAP4-GFP pick2 inactive | MEP2-GFP pick2 inactive | RPL19A-GFP pick2 65 | CIT2 GFP CP2 inactive | AGP1 GFP CP2 inactive | s288c autofluor inactive
CP(=O)(Nc1ccc(Cl)cc1)c1nc2c(s1)CCCC2 (configuration not stated)	none
O=C1NC(=O)N(c2cccc(Cl)c2)C(=O)/C1=C\c1ccc(Sc2nc3ccccc3[nH]2)o1	none
COc1ccc(N2C(=O)/C(=C/c3cccs3)C(=O)NC2=S)cc1	none | LAP4-GFP pick2 inactive | MEP2-GFP pick2 inactive | RPL19A-GFP pick2 63 | CIT2 GFP CP2 inactive | AGP1 GFP CP2 inactive | s288c autofluor inactive
COC(=O)[C@@]1(C#N)[C@@H]2C=CC(C(C)=O)=CN2[C@@H](C(N)=O)[C@@H]1c1ccc(F)cc1	none
CCOC(=O)C1CCN(/C=C2/C(=O)NC(=S)N(c3ccccc3F)C2=O)CC1	none
COC(=O)C1=C(c2ccc(OC(F)(F)F)cc2)C[C@@H]2CC[C@H]1N2C(=O)NCc1cc(C)oc1C(F)(F)F	none
O=C1NC(=O)N(c2ccccc2)C(=O)/C1=C/c1ccc(Sc2ccccc2)o1	LAP4 TOR yeast 170 | s288c autofluor inactive
